Tests used:
[1] = tested on: Mus musculus; test: Tested in vivo for head twitches antagonizing activity in mice; assay type: functional
[2] = tested on: Rattus norvegicus; test: Tested in vivo for serotonin syndrome antagonizing activity in rat at a dose of 4 mg/kg
[3] = tested on: Mus musculus; test: In vivo effect on Tetrabenazine motor activity in mice following i.p. administration.; assay type: functional; conditions: ip
[4] = tested on: Mus musculus; test: In vivo effect on Tetrabenazine ptosis activity in mice following i.p. administration.; assay type: functional; conditions: ip
[5] = tested on: Rattus norvegicus; test: Tested in vivo for serotonin syndrome antagonizing activity in rat at a dose of 5 mg/kg; assay type: functional
[6] = target: dopamine transporter (Rattus norvegicus); test: Tested in vitro for dopamine(DA) neuronal uptake inhibition
[7] = target: norepinephrine transporter (Rattus norvegicus); test: Tested in vitro for norepinephrine (NE) neuronal uptake inhibition
[8] = tested on: Rattus norvegicus; test: Tested in vivo for serotonin syndrome antagonizing activity in rat on oral administration; assay type: functional
[9] = tested on: Rattus norvegicus; test: Tested in vivo for serotonin syndrome antagonizing activity in rat; assay type: functional
[10] = tested on: Rattus norvegicus; test: Tested in vivo for serotonin syndrome antagonizing activity in rat at a dose of 40 mg/kg; assay type: functional; conditions: read-out: Inhibition
[11] = target: serotonin transporter (Rattus norvegicus); test: Tested in vitro for serotonin(5-HT) neuronal uptake inhibition
[12] = tested on: norepinephrine transporter (Rattus norvegicus); test: Tested in vitro for norepinephrine (NE) neuronal uptake inhibition; remark: listed apart in the source
[13] = tested on: dopamine transporter (Rattus norvegicus); test: Tested in vitro for dopamine(DA) neuronal uptake inhibition; remark: listed apart in the source
[14] = tested on: serotonin transporter (Rattus norvegicus); test: Tested in vitro for serotonin(5-HT) neuronal uptake inhibition; remark: listed apart in the source
[15] = tested on: Mus musculus; test: Tested in vivo for head twitches antagonizing activity in mice at a dose of 5 mg/kg; assay type: functional
Procedure, shortened: (§1)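 Male Swiss CD-1 mice (19–24 g), 10 per dose, received test compound s.c. 30 min later they got a subthreshold dose of L-5-hydroxytryptophan (50 mg/kg i.p.). After 15 min acclimation, presence or absence of head twitches was scored over 2 min. Results were expressed as percent responding or as ED50 by probit analysis, using at least three doses.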

[16] = tested on: Rattus norvegicus; test: Tested in vivo for serotonin syndrome antagonizing activity in rat at a dose of 4 mg/kg on oral administration; assay type: functional
[17] = tested on: Rattus norvegicus; test: Tested in vivo for serotonin syndrome antagonizing activity in rat at a dose of 4 mg/kg; assay type: functional
[18] = tested on: Mus musculus; test: Tested in vivo for head twitches antagonizing activity in mice at a dose of 2 mg/kg; assay type: functional; procedure, shortened: as §1

CSc1ccc([C@@H]2CN3CCC[C@H]3c3ccccc32)cc1
ED50 ([1]; Mus musculus, read-out: ED50): ~10 mg/kg | inhibition in vivo at 4 mg/kg [2]: 4.5% | ED50 [3]: > 30 mg/kg

Clc1ccc([C@@H]2CN3CCC[C@@H]3c3ccccc32)cc1
ED50 ([1]; Mus musculus, read-out: ED50): 0.76 mg/kg | ED50 [3]: 0.39 mg/kg | ED50 [4]: 0.14 mg/kg | inhibition in vivo at 5 mg/kg [5]: 52%

NC(=O)c1ccc(C2CN3CCCC3c3ccccc32)cc1 (stereo unspecified)
ED50 ([1]; Mus musculus, read-out: ED50): ~5 mg/kg | Ki [6]: 0.0845 µM | Ki [7]: 0.0902 µM | ED50 [8]: 4.5 mg/kg

N#Cc1ccc(C2CN3CCCC3c3ccccc32)cc1 (stereo unspecified)
ED50 ([1]; Mus musculus, read-out: ED50): ~3 mg/kg | ED50 [9]: 15 mg/kg

C#Cc1ccc(C2CN3CCCC3c3ccccc32)cc1 (stereo unspecified)
ED50 ([1]; Mus musculus, read-out: ED50): ~1 mg/kg

c1ccc([C@@H]2CN3CCC[C@@H]3c3ccccc32)cc1
ED50 ([1]; Mus musculus, read-out: ED50): > 25 mg/kg | ED50 [3]: 0.34 mg/kg | ED50 [4]: 0.07 mg/kg

Br.CCSc1ccc(C2CN3CCCC3c3ccccc32)cc1 (stereo unspecified)
ED50 ([1]; Mus musculus, read-out: ED50): 0.54 mg/kg | inhibition in vivo at 40 mg/kg [10]: 36% | ED50 [3]: > 10 mg/kg | ED50 [4]: ~3 mg/kg

CSc1ccc(C2CN3CCCC3c3c(Br)cccc32)cc1.Cl (stereo unspecified)
ED50 ([1]; Mus musculus, read-out: ED50): > 5 mg/kg

CSc1ccc(C2CN3CCCC3c3c(C#N)cccc32)cc1.Cl (stereo unspecified)
ED50 ([1]; Mus musculus, read-out: ED50): > 5 mg/kg | Ki [11]: 0.0147 µM | Ki [6]: 2.8 µM | Ki [7]: 0.39 µM

CSc1ccc(C2CN3CCC[C@@H]3c3c(Cl)cccc32)cc1.Cl (stereo partly specified)
ED50 ([1]; Mus musculus, read-out: ED50): 1.04 mg/kg | Ki [11]: 0.003 µM | Ki [6]: 0.29 µM | ED50 [3]: 3 mg/kg | ED50 [4]: 3 mg/kg | Ki [7]: 0.0231 µM

COc1cc(OC)c2c(c1)C1CCCN1CC2c1ccc(SC)cc1.Cl (stereo unspecified)
ED50 ([1]; Mus musculus, read-out: ED50): ~5 mg/kg | Inhibition [12]: 55% | Inhibition [13]: 67% | Inhibition [14]: 68%

CSc1ccc(C2CN3CCC[C@H]3c3c(Cl)cccc32)cc1.Cl (stereo partly specified)
Ki [11]: ~0.1 µM | Inhibition [12]: 10% | ED50 [3]: ~1 mg/kg | inhibition in vivo at 5 mg/kg [15]: 30% | Inhibition [13]: 10% | ED50 [4]: 3 mg/kg

Br.CSc1ccc(C2CN3CCCC3c3c(C)cccc32)cc1 (stereo unspecified)
ED50 ([1]; Mus musculus, read-out: ED50): 0.16 mg/kg | Ki [11]: 0.0024 µM | Ki [6]: 0.0577 µM | ED50 [3]: > 3 mg/kg | ED50 [4]: ~1 mg/kg | Ki [7]: 0.0115 µM

CSc1ccc(C2CN3CCCC3c3ccc(Cl)cc32)cc1.Cl (stereo unspecified)
Ki [11]: 0.0086 µM | Ki [6]: 0.103 µM | ED50 [3]: > 3 mg/kg | inhibition in vivo at 5 mg/kg [15]: 30% | ED50 [4]: > 3 mg/kg | Ki [7]: 0.0162 µM

CS(=O)(=O)c1ccc(C2CN3CCCC3c3ccccc32)cc1 (stereo unspecified)
ED50 ([1]; Mus musculus, read-out: ED50): ~5 mg/kg | inhibition in vivo at 4 mg/kg ([16]; read-out: Inhibition): 1.5% | ED50 [4]: 30 mg/kg

Clc1ccc(C2CN3CCCC3c3ccccc32)c(Cl)c1 (stereo unspecified)
ED50 ([1]; Mus musculus, read-out: ED50): ~5 mg/kg

Clc1ccccc1C1CN2CCC[C@@H]2c2ccccc21 (stereo partly specified)
ED50 ([1]; Mus musculus, read-out: ED50): > 25 mg/kg | ED50 [3]: > 60 mg/kg | ED50 [4]: 0.17 mg/kg | ED50 [9]: > 25 mg/kg

CSc1ccccc1C1CN2CCCC2c2ccccc21 (stereo unspecified)
inhibition in vivo at 5 mg/kg [15]: 30%

COc1ccccc1C1CN2CCCC2c2ccccc21 (stereo unspecified)
ED50 ([1]; Mus musculus, read-out: ED50): 0.81 mg/kg | ED50 [3]: ~0.6 mg/kg | inhibition in vivo at 4 mg/kg [16]: 5.2% | ED50 [4]: ~0.3 mg/kg

FC(F)(F)c1ccc(C2CN3CCCC3c3ccccc32)cc1 (stereo unspecified)
ED50 ([1]; Mus musculus, read-out: ED50): 0.55 mg/kg | Ki [6]: 0.128 µM | ED50 [3]: > 3 mg/kg | ED50 [4]: ~2 mg/kg | Ki [7]: 0.0106 µM | inhibition in vivo at 4 mg/kg [17]: 5.8%

CC(=O)Nc1ccc(C2CN3CCCC3c3ccccc32)cc1 (stereo unspecified)
ED50 ([1]; Mus musculus, read-out: ED50): 0.31 mg/kg | ED50 [3]: 0.04 mg/kg | ED50 [4]: 0.04 mg/kg | ED50 [9]: 1.37 mg/kg

Clc1ccc(C2CN3CCCC3c3cc(Cl)ccc32)cc1 (stereo unspecified)
Ki [6]: 0.0032 µM | inhibition in vivo at 2 mg/kg [18]: 30% | ED50 [4]: 4 mg/kg | Ki [7]: 0.0032 µM | inhibition in vivo at 5 mg/kg [5]: 22%

CSc1ccc(C2CN3CCC[C@@H]3c3ccccc32)cc1 (single isomer, unassigned; (+))
ED50 [1]: 0.043 mg/kg

CSc1ccc(C2CN3CCC[C@@H]3c3ccccc32)cc1 (single isomer, unassigned; (-))
ED50 [1]: ~5 mg/kg

CSc1ccc(C2CN3CCC[C@@H]3c3ccccc32)cc1 (stereo in doubt; 3b)
ED50 [1]: 0.081 mg/kg | ED50 [3]: > 30 mg/kg | ED50 [4]: 0.4 mg/kg | ED50 [9]: 0.2 mg/kg

C[S+]([O-])c1ccc(C2CN3CCCC3c3ccccc32)cc1 (stereo in doubt; 11a)
ED50 [1]: >5 mg/kg | Inhibition [12]: 4% | Inhibition [13]: 2% | Inhibition [14]: 12%

C[S+]([O-])c1ccc(C2CN3CCCC3c3ccccc32)cc1 (stereo in doubt; 11b)
ED50 [1]: 0.55 mg/kg | Ki [11]: 0.597 µM | Ki [6]: 6.18 µM | ED50 [3]: > 3 mg/kg | Ki [7]: 0.723 µM

CN(C)CCCC1(c2ccc(F)cc2)OCc2cc(C#N)ccc21 (stereo unspecified) [CITALOPRAM]
ED50 ([1]; Mus musculus, read-out: ED50): 0.29 mg/kg | ED50 [9]: 0.78 mg/kg

COc1ccc(OC[C@H]2CN(C)CC[C@@H]2c2ccccc2)cc1 [FEMOXETINE]
ED50 ([1]; Mus musculus, read-out: ED50): 3.3 mg/kg | ED50 [3]: 3.5 mg/kg | ED50 [4]: 2.1 mg/kg | ED50 [9]: 11.4 mg/kg

CNCCC(Oc1ccc(C(F)(F)F)cc1)c1ccccc1 (stereo unspecified) [FLUOXETINE]
ED50 ([1]; Mus musculus, read-out: ED50): 0.43 mg/kg | ED50 [9]: 12.7 mg/kg

CN(C)CCCN1c2ccccc2CCc2ccccc21 [IMIPRAMINE]
ED50 ([1]; Mus musculus, read-out: ED50): > 50 mg/kg | ED50 [3]: 0.58 mg/kg | ED50 [4]: 0.98 mg/kg | ED50 [9]: > 25 mg/kg

Fc1ccc([C@@H]2CCNC[C@H]2COc2ccc3c(c2)OCO3)cc1 [PAROXETINE]
ED50 ([1]; Mus musculus, read-out: ED50): 0.062 mg/kg | ED50 [9]: 0.49 mg/kg
